The target in assay [1] is Dual specificity protein kinase CLK1 (Homo sapiens) (UniProt P49759). Kind of assay: Inhibition of human recombinant CLK1 at 40 nM in presence of ATP by radiometric assay relative to control.
Assay [2] is filed under the species Homo sapiens. Kind of assay: Inhibition of human recombinant KHS1 at 40 nM in presence of ATP by radiometric assay relative to control.
Assay [3] concerns the target T1, Mitogen-activated protein kinase kinase kinase 3 (Homo sapiens) (UniProt Q99759).
T1 sequence (whole entry): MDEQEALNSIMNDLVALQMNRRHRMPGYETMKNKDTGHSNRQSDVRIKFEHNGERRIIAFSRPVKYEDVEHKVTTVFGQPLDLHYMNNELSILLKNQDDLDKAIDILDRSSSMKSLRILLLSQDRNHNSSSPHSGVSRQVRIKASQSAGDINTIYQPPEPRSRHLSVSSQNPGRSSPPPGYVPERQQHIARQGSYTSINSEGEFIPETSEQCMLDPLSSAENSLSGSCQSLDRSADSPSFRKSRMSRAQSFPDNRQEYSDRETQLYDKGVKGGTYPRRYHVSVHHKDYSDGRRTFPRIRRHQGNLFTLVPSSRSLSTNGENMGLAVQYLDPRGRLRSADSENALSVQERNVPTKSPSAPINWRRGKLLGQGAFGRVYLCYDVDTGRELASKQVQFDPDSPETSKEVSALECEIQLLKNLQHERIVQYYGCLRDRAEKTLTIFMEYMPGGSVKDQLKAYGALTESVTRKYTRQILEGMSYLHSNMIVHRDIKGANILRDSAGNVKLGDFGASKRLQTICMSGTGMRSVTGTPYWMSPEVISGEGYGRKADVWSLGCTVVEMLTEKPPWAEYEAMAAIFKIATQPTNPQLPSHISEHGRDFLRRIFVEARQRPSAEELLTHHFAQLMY
Kind of assay: Inhibition of human recombinant MAP3K3 at 40 nM in presence of ATP by radiometric assay relative to control.

In assay [4] the target is Serine/threonine-protein kinase PAK 5 (Homo sapiens) (UniProt Q9P286). Kind of assay: Inhibition of human recombinant PAK5 at 40 nM related to control ULK1.
Chain of Serine/threonine-protein kinase PAK 5 (Homo sapiens) (Q9P286 whole entry, looked up, canonical isoform): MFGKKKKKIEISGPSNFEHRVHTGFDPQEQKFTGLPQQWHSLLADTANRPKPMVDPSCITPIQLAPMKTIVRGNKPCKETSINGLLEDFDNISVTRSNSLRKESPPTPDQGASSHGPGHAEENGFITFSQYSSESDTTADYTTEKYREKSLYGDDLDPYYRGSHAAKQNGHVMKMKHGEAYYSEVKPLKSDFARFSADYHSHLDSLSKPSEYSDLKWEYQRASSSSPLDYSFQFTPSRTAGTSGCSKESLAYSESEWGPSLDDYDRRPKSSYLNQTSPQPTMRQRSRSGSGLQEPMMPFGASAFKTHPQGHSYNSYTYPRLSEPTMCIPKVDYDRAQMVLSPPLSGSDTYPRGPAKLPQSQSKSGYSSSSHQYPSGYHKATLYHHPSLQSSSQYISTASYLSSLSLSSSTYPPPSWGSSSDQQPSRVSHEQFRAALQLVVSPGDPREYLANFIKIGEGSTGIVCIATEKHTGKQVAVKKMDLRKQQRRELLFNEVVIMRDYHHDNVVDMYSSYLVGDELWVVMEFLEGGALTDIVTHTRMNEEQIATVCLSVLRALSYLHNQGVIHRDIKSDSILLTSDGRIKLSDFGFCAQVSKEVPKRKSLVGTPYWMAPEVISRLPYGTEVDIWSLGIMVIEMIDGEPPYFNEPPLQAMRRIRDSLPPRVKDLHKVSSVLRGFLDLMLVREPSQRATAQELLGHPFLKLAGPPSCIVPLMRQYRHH
Assay [5] has as its target Tyrosine-protein kinase Blk (Homo sapiens) (UniProt P51451). Nature of the assay: Inhibition of human recombinant BLK at 500 nM in presence of ATP by radiometric assay relative to control. The method, boiled down:
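Part of a radiometric in vitro activity panel of 327 recombinant human kinases. Each kinase was tested in duplicate at one inhibitor concentration. Activity remaining was expressed as a percentage of the vehicle control, and percent inhibition was taken as 100 minus that value.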

Assay [6] has as its target Calcium/calmodulin-dependent protein kinase kinase 2 (Homo sapiens) (UniProt Q96RR4). Kind of assay: Inhibition of human recombinant CaMKK2 at 500 nM in presence of ATP by radiometric assay relative to control.
For assay [7], the target named is Serine/threonine-protein kinase PAK 5 (Homo sapiens) (UniProt Q9P286). Kind of assay: Inhibition of human recombinant PAK5 at 500 nM in presence of ATP by radiometric assay relative to control.
Assay [8] has as its target T2, Phosphorylase b kinase gamma catalytic chain, liver/testis isoform (Homo sapiens) (UniProt P15735).
T2 sequence (whole entry): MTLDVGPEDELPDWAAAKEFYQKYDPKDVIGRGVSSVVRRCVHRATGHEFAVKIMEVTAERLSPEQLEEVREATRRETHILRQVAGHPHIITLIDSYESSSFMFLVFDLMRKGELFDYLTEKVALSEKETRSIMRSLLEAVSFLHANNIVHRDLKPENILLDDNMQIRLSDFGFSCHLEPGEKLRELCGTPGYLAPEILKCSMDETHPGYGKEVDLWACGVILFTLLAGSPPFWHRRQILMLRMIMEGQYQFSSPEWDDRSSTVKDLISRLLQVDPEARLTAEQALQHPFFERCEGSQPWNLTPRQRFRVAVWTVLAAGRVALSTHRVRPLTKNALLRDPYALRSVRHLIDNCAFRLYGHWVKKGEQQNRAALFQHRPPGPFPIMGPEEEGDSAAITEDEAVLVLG
Kind of assay: Inhibition of human recombinant PHKg2 at 500 nM in presence of ATP by radiometric assay relative to control.

In assay [9] the target is T3, Dual specificity tyrosine-phosphorylation-regulated kinase 3 (Homo sapiens) (UniProt O43781).
T3 sequence (whole entry): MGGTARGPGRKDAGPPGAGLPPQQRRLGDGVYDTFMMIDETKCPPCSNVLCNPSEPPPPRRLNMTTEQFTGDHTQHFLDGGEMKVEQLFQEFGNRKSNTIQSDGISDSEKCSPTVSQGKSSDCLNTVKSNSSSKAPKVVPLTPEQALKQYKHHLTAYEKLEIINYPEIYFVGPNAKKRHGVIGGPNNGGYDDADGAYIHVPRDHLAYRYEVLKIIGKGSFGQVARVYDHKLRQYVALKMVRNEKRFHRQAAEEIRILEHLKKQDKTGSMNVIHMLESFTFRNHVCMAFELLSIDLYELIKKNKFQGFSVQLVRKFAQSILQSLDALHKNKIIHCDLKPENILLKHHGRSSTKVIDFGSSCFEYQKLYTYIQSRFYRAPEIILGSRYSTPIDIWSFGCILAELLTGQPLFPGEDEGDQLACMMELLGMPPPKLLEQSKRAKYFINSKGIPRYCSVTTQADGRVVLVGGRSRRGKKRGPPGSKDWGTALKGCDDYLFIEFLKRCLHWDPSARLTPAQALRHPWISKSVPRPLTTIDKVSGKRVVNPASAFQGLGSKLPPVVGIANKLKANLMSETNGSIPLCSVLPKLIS
Kind of assay: Inhibition of human recombinant DYRK3 at 500 nM related to control ULK1.

Assay [10] deals with Tyrosine-protein kinase Fyn (Homo sapiens) (UniProt P06241). Kind of assay: Inhibition of human recombinant FYN at 500 nM related to control ULK1.
Chain of Tyrosine-protein kinase Fyn (Homo sapiens) (P06241 2-537 limits assumed): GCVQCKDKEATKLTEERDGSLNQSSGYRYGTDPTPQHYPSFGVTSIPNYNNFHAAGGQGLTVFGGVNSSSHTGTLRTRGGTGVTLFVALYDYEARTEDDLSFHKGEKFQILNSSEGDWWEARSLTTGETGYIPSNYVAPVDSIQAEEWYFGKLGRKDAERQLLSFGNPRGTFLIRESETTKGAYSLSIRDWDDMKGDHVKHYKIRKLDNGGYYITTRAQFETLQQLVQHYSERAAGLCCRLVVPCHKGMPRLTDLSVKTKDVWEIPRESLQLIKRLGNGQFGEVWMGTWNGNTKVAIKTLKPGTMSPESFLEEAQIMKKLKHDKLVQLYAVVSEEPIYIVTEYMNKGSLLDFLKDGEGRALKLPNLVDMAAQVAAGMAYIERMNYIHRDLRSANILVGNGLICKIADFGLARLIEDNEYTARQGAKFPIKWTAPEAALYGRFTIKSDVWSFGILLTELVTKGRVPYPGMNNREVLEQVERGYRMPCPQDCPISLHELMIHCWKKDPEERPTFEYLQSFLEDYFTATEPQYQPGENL
For assay [11], the target named is Proto-oncogene tyrosine-protein kinase receptor Ret (Homo sapiens) (UniProt P07949). Nature of the assay: Inhibition of human recombinant RET at 500 nM related to control ULK1.
Chain of Proto-oncogene tyrosine-protein kinase receptor Ret (Homo sapiens) (P07949 whole entry): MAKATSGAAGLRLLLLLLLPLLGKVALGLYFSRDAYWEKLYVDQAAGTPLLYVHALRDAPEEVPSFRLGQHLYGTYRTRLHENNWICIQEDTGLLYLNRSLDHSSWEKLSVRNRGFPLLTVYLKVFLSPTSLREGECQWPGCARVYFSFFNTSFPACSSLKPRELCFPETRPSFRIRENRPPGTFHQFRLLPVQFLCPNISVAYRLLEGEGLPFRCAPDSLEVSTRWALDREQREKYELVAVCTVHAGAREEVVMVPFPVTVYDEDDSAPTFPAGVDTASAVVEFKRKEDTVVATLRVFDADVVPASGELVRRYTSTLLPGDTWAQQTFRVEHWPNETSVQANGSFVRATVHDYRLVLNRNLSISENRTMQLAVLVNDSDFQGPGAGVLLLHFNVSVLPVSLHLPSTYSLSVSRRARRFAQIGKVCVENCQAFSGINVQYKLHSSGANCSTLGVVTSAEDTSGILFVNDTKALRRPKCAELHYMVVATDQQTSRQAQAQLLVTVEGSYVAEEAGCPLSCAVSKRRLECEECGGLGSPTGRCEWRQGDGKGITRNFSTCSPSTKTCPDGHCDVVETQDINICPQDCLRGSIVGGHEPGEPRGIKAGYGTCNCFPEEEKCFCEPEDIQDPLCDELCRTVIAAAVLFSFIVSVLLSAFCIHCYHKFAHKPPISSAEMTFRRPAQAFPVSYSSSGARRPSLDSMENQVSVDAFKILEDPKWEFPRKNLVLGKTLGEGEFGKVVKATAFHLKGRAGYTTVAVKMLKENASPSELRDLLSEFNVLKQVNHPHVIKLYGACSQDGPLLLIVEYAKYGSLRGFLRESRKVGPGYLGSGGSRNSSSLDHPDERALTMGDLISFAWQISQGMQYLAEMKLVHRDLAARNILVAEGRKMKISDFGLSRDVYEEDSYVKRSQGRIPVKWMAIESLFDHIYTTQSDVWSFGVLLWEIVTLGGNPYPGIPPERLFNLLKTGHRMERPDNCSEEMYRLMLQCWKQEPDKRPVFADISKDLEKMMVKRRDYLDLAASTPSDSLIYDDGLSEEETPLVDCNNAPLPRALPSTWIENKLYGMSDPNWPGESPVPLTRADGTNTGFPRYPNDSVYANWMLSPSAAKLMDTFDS
Assay [12] deals with NT-3 growth factor receptor (Homo sapiens) (UniProt Q16288). Nature of the assay: Inhibition of human recombinant TRKC at 500 nM related to control ULK1.
Assay [13] concerns the target Insulin-like growth factor 1 receptor (Homo sapiens) (UniProt P08069). Kind of assay: Inhibition of human recombinant IGF1R at 15 nM related to control ULK1.
In assay [14] the target is T4, Testis-specific serine/threonine-protein kinase 2 (Homo sapiens) (UniProt Q96PF2).
T4 sequence (whole entry): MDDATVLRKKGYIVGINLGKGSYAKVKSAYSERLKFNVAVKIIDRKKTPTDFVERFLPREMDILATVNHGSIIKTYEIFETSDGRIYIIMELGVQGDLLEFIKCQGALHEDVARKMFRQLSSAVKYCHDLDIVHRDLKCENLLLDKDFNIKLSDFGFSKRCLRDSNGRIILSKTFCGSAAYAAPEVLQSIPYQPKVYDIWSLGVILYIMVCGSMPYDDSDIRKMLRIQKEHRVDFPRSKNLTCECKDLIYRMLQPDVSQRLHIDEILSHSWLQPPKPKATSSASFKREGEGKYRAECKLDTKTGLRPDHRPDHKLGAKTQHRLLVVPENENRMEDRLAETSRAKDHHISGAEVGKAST
Kind of assay: Inhibition of human recombinant TSSK2 at 15 nM related to control ULK1.

Chain of Insulin-like growth factor 1 receptor (Homo sapiens) (P08069 31-736 limits assumed): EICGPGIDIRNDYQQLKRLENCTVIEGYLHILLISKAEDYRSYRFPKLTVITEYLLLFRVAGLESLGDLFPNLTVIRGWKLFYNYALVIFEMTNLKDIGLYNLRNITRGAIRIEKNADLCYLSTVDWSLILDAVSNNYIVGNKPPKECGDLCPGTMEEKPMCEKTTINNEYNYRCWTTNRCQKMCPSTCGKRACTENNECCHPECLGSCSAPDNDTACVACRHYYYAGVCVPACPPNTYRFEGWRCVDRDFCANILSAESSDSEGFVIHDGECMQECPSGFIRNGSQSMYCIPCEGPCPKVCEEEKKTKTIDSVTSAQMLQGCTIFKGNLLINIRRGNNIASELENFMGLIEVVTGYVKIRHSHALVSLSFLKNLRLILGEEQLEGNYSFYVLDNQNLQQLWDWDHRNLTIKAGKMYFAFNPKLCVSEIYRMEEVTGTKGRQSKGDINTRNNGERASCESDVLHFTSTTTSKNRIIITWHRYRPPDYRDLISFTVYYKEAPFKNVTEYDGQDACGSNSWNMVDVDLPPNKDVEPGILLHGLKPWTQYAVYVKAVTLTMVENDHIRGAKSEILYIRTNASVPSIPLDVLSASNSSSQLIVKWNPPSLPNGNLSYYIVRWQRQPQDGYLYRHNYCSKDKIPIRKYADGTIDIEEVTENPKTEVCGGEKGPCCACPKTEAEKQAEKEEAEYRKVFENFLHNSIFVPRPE
Chain of Insulin-like growth factor 1 receptor (Homo sapiens) (P08069 741-1367 limits assumed): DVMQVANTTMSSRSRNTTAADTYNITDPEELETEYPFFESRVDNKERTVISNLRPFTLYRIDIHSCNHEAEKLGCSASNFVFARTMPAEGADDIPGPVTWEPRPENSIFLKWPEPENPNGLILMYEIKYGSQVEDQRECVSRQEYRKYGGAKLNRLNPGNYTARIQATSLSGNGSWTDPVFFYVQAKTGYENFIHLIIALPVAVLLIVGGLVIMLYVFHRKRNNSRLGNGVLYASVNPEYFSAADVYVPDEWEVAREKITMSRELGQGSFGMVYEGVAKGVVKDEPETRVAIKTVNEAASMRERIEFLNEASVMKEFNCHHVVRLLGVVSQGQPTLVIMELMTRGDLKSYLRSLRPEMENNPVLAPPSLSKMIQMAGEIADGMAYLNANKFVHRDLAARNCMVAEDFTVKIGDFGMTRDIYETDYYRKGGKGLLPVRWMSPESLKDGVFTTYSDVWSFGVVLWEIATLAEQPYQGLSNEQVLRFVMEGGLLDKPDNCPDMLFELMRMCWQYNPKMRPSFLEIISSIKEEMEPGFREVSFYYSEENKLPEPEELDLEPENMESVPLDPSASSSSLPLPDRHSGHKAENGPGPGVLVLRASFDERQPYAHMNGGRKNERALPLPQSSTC
Chain of Calcium/calmodulin-dependent protein kinase kinase 2 (Homo sapiens) (Q96RR4 2-588 limits assumed): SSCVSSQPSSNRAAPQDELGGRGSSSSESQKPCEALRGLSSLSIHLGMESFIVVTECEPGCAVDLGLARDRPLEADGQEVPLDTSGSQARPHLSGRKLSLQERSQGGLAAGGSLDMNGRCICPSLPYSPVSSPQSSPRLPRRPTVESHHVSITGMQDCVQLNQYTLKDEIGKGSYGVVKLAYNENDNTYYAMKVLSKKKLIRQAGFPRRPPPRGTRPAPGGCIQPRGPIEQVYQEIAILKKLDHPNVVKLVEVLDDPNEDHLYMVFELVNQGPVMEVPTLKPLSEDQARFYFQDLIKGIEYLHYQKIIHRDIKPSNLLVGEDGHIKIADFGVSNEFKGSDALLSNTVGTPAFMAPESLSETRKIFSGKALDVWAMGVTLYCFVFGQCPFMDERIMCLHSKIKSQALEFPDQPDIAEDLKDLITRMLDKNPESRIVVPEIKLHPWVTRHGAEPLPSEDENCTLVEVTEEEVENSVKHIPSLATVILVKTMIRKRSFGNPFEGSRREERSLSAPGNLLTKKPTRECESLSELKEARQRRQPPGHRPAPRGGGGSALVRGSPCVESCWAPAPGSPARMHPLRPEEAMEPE
Chain of Dual specificity protein kinase CLK1 (Homo sapiens) (P49759 whole entry, looked up): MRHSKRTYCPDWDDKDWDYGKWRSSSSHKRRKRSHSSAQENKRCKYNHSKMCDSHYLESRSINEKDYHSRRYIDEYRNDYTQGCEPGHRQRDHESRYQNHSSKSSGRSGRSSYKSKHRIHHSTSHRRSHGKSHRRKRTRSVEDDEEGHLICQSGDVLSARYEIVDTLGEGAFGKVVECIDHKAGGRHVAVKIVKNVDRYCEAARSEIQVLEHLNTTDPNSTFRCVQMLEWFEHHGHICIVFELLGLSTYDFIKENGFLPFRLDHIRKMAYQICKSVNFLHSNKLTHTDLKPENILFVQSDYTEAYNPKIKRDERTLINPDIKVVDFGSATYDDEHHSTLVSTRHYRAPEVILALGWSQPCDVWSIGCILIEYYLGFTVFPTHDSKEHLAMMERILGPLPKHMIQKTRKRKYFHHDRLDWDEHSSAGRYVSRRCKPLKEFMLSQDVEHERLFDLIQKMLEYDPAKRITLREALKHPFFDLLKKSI

The term inhibition denotes how much of the control response was suppressed. For `O=C(N[C@@H](C1CC1)C(F)(F)F)c1cc(-c2cnn3cc(-c4ccc(F)cc4)cnc23)cs1`, the inhibition in [1] turned out to be 34%; in [2], 0%; in assay [3], 0%. Moreover, in assay [4], the fold change (FC) was found to be 0.

Regarding `CNC(=O)c1ccccc1Oc1nc(Nc2cc(OC)c(OC)c(OC)c2)ncc1Br`, the inhibition in [5] stood at 29%; in assay [6], 4%; in assay [7], 5%; in [8], 0%. Further, the fold change (FC) was found to be 0 in assay [9], 0.26 in assay [10], 0.04 in assay [11] and 0 in assay [12].

As to `CC(C)[C@H](NC(=O)c1cc(-c2cnn3cc(-c4ccc(OCCN5CCCCC5)cc4)cnc23)cs1)C(F)(F)F`, the fold change (FC) in assay [13] turned out to be 0; in assay [14] it was 0.01.

The values above are taken from ChEMBL document CHEMBL5653631, “A Potent and Selective ULK1 Inhibitor Suppresses Autophagy and Sensitizes Cancer Cells to Nutrient Stress” (iScience, 2018).
